The source of these data is ChEMBL document CHEMBL6092210, “Synthesis, in vitro and in vivo biological evaluation of novel dual compounds targeting both acetylcholinesterase and serotonergic 5-HT4 receptors with potential interest in the treatment of Alzheimer's disease” (Eur J Med Chem, 2024).

Experiment [1] addresses T1, 5-hydroxytryptamine receptor 4 (Homo sapiens, UniProt Q13639). In words: Partial agonist activity at human recombinant 5HT4 receptor expressed in […] cells assessed as cAMP accumulation by measuring maximum efficacy in presence of serotonin by HTRF analysis relative to control. The class given is functional, cell-based. The conditions noted are these: filed as partial agonist. An outline of the steps:
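COS-7 cells grown in DMEM with 10 % dialyzed FCS and transiently transfected with HA-tagged h5-HT4R, then plated at 16,000 cells/well. At 24 h, cells were exposed for 10 min at 37 °C to 5-HT4 ligands in HEPES-buffered saline containing 0.1 % BSA and 0.1 mM RO-20-1724. Cells were lysed with 0.1 % Triton X-100 and cAMP measured by HTRF.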
A general note: Cyclic AMP is a second messenger, typically raised through Gs and lowered through Gi signalling.

Experiment [2] addresses T2, Acetylcholinesterase (Homo sapiens, UniProt P22303). In words: Inhibition of recombinant human erythrocyte AChE using acetyl-or butyrylthiocholine iodide as substrate at 1 x 10^-6M preincubated for 5 mins followed by substrate addition and measured every min for 10 mins by Ellman's method relative to control. The conditions noted are these: dose 1.0 10^-6M, time 15.0 min. A digest of the protocol: (§1)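 AChE from human erythrocytes (0.05 U final) or recombinant AChE (0.025 U final), diluted in 20 mM HEPES pH 8 with 0.1 % Triton X-100, in an Ellman assay. DTNB is 0.3 mM in phosphate buffer pH 7.4 and compound is in DMSO. Enzyme and compound are preincubated 5 min at 25 °C. Reaction starts with 1 mM acetylthiocholine iodide solution.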

Experiment [3] deals with T1, 5-hydroxytryptamine receptor 4. Nature of the experiment: Partial agonist activity at human recombinant 5HT4 receptor transiently transfected in […] cells using p-nitrophenyl phosphate disodium hexahydrate as substrate assessed as induction of sAPPalpha release by measuring maximum efficacy incubated for 30 mins by microplate reader analysis relative to control. It is filed as functional, cell-based. An outline of the steps:
(§2)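 COS-7 cells co-transfected with FLG-tagged h5-HT4 receptor and SEAP-tagged mouse APP695, seeded at 300,000 cells/well. At 24 h, cells were exposed to drug for 30 min. Supernatants were collected and secreted SEAP activity read colorimetrically with p-nitrophenyl phosphate as substrate.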

Experiment [4] has the same target. In words: Inhibition of human recombinant 5HT4 receptor at 1 x 10^-6M incubated for 60 mins relative to control. The conditions noted are these: dose 1.0 10^-6M. An outline of the steps: (§3)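 Membranes (2.5 μg protein) from a stable recombinant line expressing h5-HT4(b) receptor. Incubated in duplicate at 25 °C for 60 min with 0.2 nM [3H]-GR113808 in 25 mM Tris pH 7.4, with drug at 10^-6 or 10^-8 M. GF/C filtration; non-specific binding defined with 30 μM serotonin. Ki from five-point inhibition curves, ± SD.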

Experiment [5] has the same target. Nature of the experiment: Partial agonist activity at human recombinant 5HT4 receptor at 1 x 10^-8M incubated for 60 mins relative to control. The class given is functional. The settings on record: filed as partial agonist, dose 1.0 10^-8M.
Experiment [6] shares this target. Nature of the experiment: Partial agonist activity at human recombinant 5HT4 receptor transiently transfected in […] cells using p-nitrophenyl phosphate disodium hexahydrate as substrate assessed as induction of sAPPalpha release incubated for 30 mins by microplate reader analysis. It is filed as functional, cell-based. The settings on record: filed as partial agonist. A digest of the protocol:
as §2

For experiment [7] the target is unchanged. In words: Inhibition of human recombinant 5HT4 receptor at 1 x 10^-8M incubated for 60 mins relative to control. The conditions noted are these: dose 1.0 10^-8M. An outline of the steps: as §3
For experiment [8], the target named is Cholinesterase (Equus caballus) (UniProt P81908). Nature of the experiment: Inhibition of equine serum BuChE using Acetyl and butyrylthiocholine iodide as substrate at 1 x 10^-5M preincubated for 5 mins followed by substrate addition and measured every min for 10 mins by Ellman's method relative to control. The settings on record: dose 1.0 10^-5M, time 15.0 min. In general terms: DTNB colorimetry detects thiols as they appear.

Experiment [9] addresses T1, 5-hydroxytryptamine receptor 4. Nature of the experiment: Partial agonist activity at human recombinant 5HT4 receptor at 1 x 10^-6M incubated for 60 mins relative to control. The class given is functional. The settings on record: filed as partial agonist, dose 1.0 10^-6M.
In experiment [10] the target is Acetylcholinesterase (Electrophorus electricus) (UniProt O42275). In words: Displacement of propidium iodide from electric eel AChE 1 x 10^-5M relative to control. The settings on record: dose 1.0 10^-5M.
Experiment [11] addresses T1, 5-hydroxytryptamine receptor 4. In words: Binding affinity to human recombinant 5HT4 receptor assessed as inhibition constant incubated for 60 mins.
Experiment [12] has as its target T2, Acetylcholinesterase. In words: Inhibition of recombinant human erythrocyte AChE using acetyl-or butyrylthiocholine iodide as substrate preincubated for 5 mins followed by substrate addition and measured every min for 10 mins by Ellman's method.
For experiment [13], the target named is T2, Acetylcholinesterase. In words: Inhibition of recombinant human erythrocyte AChE using acetyl-or butyrylthiocholine iodide as substrate at 1 x 10^-5M preincubated for 5 mins followed by substrate addition and measured every min for 10 mins by Ellman's method relative to control. The settings on record: dose 1.0 10^-5M, time 15.0 min. An outline of the steps: as §1

T2 sequence (P22303 whole entry): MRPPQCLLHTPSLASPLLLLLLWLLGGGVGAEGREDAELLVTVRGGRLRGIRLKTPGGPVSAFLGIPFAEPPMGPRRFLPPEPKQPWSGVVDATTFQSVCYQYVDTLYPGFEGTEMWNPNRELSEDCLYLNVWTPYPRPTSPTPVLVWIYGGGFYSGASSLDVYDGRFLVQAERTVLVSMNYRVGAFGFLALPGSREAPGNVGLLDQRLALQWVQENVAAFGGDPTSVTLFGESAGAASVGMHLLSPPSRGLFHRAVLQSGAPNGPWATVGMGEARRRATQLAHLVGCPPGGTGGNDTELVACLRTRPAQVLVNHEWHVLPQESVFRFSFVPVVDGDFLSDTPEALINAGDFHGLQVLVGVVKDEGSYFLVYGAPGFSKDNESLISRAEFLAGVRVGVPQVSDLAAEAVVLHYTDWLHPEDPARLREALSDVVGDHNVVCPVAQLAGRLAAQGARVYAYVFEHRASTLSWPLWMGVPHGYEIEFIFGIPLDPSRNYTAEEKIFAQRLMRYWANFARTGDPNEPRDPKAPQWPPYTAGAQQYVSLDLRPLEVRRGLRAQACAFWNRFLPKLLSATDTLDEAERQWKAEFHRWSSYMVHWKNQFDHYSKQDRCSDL
T1 sequence (Q13639 whole entry): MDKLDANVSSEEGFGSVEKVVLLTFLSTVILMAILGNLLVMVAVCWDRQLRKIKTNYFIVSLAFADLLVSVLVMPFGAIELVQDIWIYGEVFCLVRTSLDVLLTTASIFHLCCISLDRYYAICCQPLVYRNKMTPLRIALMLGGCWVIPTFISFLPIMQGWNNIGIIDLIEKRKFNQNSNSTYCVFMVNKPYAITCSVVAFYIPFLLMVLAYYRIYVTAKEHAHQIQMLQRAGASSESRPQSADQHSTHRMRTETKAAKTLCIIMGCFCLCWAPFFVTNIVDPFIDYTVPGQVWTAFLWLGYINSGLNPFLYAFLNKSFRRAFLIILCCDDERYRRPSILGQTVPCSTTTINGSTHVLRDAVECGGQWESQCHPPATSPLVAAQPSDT
Chain of Cholinesterase (Equus caballus) (P81908 whole entry): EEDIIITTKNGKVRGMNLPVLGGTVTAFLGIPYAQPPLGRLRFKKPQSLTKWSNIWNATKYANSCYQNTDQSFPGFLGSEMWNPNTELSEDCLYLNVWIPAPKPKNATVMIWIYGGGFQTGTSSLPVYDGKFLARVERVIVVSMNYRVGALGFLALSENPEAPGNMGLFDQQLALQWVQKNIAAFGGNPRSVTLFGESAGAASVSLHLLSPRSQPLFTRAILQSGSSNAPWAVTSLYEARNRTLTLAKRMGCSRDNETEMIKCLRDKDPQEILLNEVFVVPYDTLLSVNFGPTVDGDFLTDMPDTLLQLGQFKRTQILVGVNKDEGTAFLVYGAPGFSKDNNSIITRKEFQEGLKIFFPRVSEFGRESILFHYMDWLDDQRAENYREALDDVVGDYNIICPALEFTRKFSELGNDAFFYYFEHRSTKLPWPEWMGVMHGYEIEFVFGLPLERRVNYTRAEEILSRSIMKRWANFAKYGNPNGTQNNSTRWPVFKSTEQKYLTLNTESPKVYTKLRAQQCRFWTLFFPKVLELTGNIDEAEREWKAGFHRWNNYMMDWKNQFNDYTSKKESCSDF
Chain of Acetylcholinesterase (Electrophorus electricus) (O42275 24-633 limits assumed): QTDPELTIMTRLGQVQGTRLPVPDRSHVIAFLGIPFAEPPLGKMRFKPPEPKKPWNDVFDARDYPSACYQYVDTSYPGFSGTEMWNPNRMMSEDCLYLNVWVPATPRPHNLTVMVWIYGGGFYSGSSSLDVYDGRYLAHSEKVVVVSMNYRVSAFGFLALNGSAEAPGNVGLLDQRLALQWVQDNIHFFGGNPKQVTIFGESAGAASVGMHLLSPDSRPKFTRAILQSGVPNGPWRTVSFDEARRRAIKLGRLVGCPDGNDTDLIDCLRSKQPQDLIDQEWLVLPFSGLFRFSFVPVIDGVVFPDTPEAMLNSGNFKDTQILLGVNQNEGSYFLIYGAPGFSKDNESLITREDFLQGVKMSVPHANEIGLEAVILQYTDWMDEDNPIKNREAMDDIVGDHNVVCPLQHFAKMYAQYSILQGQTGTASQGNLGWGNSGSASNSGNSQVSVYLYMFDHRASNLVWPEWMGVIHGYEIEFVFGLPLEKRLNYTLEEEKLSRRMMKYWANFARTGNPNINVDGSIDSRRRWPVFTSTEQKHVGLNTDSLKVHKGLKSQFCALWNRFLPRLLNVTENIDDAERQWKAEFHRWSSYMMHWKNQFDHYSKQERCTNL

In the case of `COc1cc(N)c(F)cc1C(=O)CCC1CCN(CC2CCCCC2)CC1`, the Emax in experiment [1] worked out at 67.3%; in experiment [3], 19.7%. Further, the inhibition in [2] amounted to 96%; in experiment [4] it was 102%; in experiment [7], 68%; in experiment [8], 65%; in experiment [10], 22%. Moreover, the Activity is 66% in [5], “Dose-dependent-effect” in [6] and 100% in experiment [9]. Also, the EC50 in [6] came out at 23 nM.
For the compound `COc1ccccc1C(=O)CCC1CCN(CC2CCCCC2)CC1`, the inhibition in experiment [2] worked out at 85%; in experiment [4] it was 102%; in [7], 31%. Also, the Ki in experiment [11] stood at 121 nM. Moreover, the IC50 in [12] worked out at 166 nM.
For `COc1cc(N)ccc1C(=O)CCC1CCN(CC2CCCCC2)CC1`, the inhibition in experiment [4] turned out to be 96%; in experiment [7], 10%; in experiment [13] it was 97%.
For the compound `CCOc1cc(N)ccc1C(=O)CCC1CCN(CC2CCCCC2)CC1`, the figures for the inhibition in experiment [2], in experiment [4] and in experiment [7] were 93%, 101% and 38%, respectively. Also, in experiment [11], the inhibitory constant (Ki) was determined as 24.7 nM. Also, the IC50 in [12] came out at 87.1 nM.
For `Nc1ccc(C(=O)CCC2CCN(CC3CCCCC3)CC2)c(OCCF)c1`, in that order: 79%, 100%, 27%, 39.9 nM and 318 nM.
Turning to `COc1cc(N)c(Cl)cc1C(=O)CCC1CCN(CC2CCCCC2)CC1`, the inhibition amounted to 92% in experiment [2] (tested as the 2H-labelled form), 98% in [4] (tested as the 2H-labelled form) and 29% in [7] (tested as the 2H-labelled form).
For `CCOc1cc(N)c(Cl)cc1C(=O)CCC1CCN(CC2CCCCC2)CC1`, the figures for the inhibition in experiment [2], in experiment [4] and in experiment [7] were 69%, 103% and 86%, respectively.
Regarding `COc1cc(N)c(I)cc1C(=O)CCC1CCN(CC2CCCCC2)CC1`, the figures for the inhibition in experiment [4], in experiment [7] and in [13] were 103%, 36% and 88%, respectively.
For the compound `Nc1cc(OCCF)c(C(=O)CCC2CCN(CC3CCCCC3)CC2)cc1Cl`, the inhibition in experiment [2] was 60%; in experiment [4], 102%; in experiment [7], 78%.
Turning to `COc1cc(NC(C)=O)c(Cl)cc1C(=O)CCC1CCN(CC2CCCCC2)CC1`, the inhibition in experiment [2] turned out to be 98%; in experiment [4] it was 94%; in experiment [7], 1%. Moreover, the inhibition constant Ki in experiment [11] came to 270 nM.
In the case of `COc1cc(N)c(Br)cc1C(=O)CCC1CCN(CC2CCCCC2)CC1`, the inhibition in [4] is 105%; in [7], 61%; in [13] it was 98%.
For `O=C(CCC1CCN(CC2CCCCC2)CC1)c1ccc(O)cc1`, the inhibition worked out at 35% in experiment [2], 102% in [4] and 58% in experiment [7]. Besides, in experiment [11], the inhibition constant (Ki) was 17.6 nM.
With `Nc1ccc(C(=O)CCC2CCN(CC3CCCCC3)CC2)cc1Cl`, the inhibition in experiment [2] is 96%; in experiment [4], 97%; in [7], 10%. In addition, the 50% inhibitory concentration (IC50) in experiment [12] is 49.7 nM.
Regarding `COc1c(C(=O)CCC2CCN(CC3CCCCC3)CC2)cc(F)c(N)c1I`, the inhibition was determined as 89% in experiment [2], 89% in experiment [4] and 2% in [7]. The IC50 in [12] was 234 nM.
In the case of `Nc1cc(OCCF)c(C(=O)CCC2CCN(CC3CCCCC3)CC2)cc1I`, the inhibition is 45% in [2], 101% in experiment [4] and 22% in [7]. Further, the inhibitory constant (Ki) in [11] was found to be 521 nM.
For `CC(=O)Nc1cc(O)c(C(=O)CCC2CCN(CC3CCCCC3)CC2)cc1Cl`, the inhibition turned out to be 94% in experiment [2], 47% in [4] and 8% in experiment [7]. The IC50 in [12] came to 57.3 nM.
For the compound `COc1cc(O)c(Cl)cc1C(=O)CCC1CCN(CC2CCCCC2)CC1`, the inhibition in experiment [2] amounted to 78%; in experiment [4], 76%; in experiment [7], 2%.
`Nc1ccc(C(=O)CCC2CCN(CC3CCCCC3)CC2)cc1`: the values for the inhibition in [2], in experiment [4] and in experiment [7] were 78%, 80% and 4%, respectively. Moreover, the IC50 in [12] is 317 nM.
Consider `Nc1cc(O)c(C(=O)CCC2CCN(CC3CCCCC3)CC2)cc1Cl`, for which the inhibition in experiment [2] was determined as 93%; in [4], 96%; in experiment [7] it was 3%.
Consider `COc1c(C(=O)CCC2CCN(CC3CCCCC3)CC2)cc(F)c(N)c1Br`, for which the figures for the inhibition in experiment [2], in experiment [4] and in experiment [7] were 85%, 80% and 8%, respectively. Moreover, the half-maximal inhibitory concentration (IC50) in [12] stood at 309 nM.
Consider `CCOc1cc(N)c(I)cc1C(=O)CCC1CCN(CC2CCCCC2)CC1`, for which the inhibition stood at 51% in [2], 103% in [4] and 65% in experiment [7]. Moreover, the Ki in [11] turned out to be 86 nM.

By Emax is commonly meant the maximal effect, on the per cent scale that the assay sets. For orientation: inhibition means the drop in the measured response relative to a control, in per cent. As a reminder, the EC50 is the concentration at which the effect is half-maximal. As a reminder, the Ki is the dissociation constant of the complex between target and ligand, obtained from inhibition or displacement. Broadly, the IC50 is the concentration that inhibits the measured activity by half.
